The record followed here is ChEMBL document CHEMBL1759885, “Syntheses of 1,2,3-triazolyl salicylamides with inhibitory activity on lipopolysaccharide-induced nitric oxide production” (Bioorg Med Chem Lett, 2011).

The source made the active and inactive calls. The rule behind the calls is not given here.

The subject of data set [1] is RAW264.7. The data set can be described thus: Inhibition of LPS-induced nitric oxide production in mouse RAW264.7 cells at 20 uM after 20 hrs by Griess reaction. The format is functional. The note with it: RAW264.7, 20 h. An outline of the steps: (§1)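 RAW 264.7 cells plated at 5 × 10⁵ cells/mL, grown 24 h, then given LPS (1 µg/mL) plus compound (DMSO vehicle, final ≤0.1%) for 20 h. Supernatant nitrite measured with Griess reagent (1% sulfanilamide in 5% H₃PO₄, 0.1% N-(1-naphthyl)ethylenediamine) at 540 nm against a NaNO₂ standard curve. %inhibition = [1 − sample NO/vehicle-control NO] × 100. IC50 by nonlinear regression.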
Background: Nitrite, measured by Griess reagent, commonly stands in for NO production.

Data set [2] has as its system RAW264.7. Nature of the data set: Inhibition of LPS-induced nitric oxide production in mouse RAW264.7 cells after 20 hrs by Griess reaction. The format is functional, cell-based. The note with it: for IC50: RAW264.7, 20 h. An outline of the steps: as §1
Data set [3] concerns RAW264.7. The data set can be described thus: Cytotoxicity against mouse RAW264.7 cells assessed as cell viability upto 15 uM after 24 hrs by MTT assay. The format is cell-based. The note with it: raw264.7, 24 h. An outline of the steps: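 RAW 264.7 macrophages exposed to compound for 24 h, and viability then read by MTT assay.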
The test system of data set [4] is RAW264.7. Nature of the data set: Inhibition of LPS-induced iNOS protein expression in mouse RAW264.7 cells after 16 hrs by Western blot. The format is functional, cell-based. An outline of the steps: (§2)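 RAW 264.7 cells stimulated with LPS (1 µg/mL) with or without several compound concentrations. Total RNA collected at 4 h and analysed for iNOS mRNA by RT-PCR. Protein collected at 16 h and analysed for iNOS by western blot, with β-actin as reference.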
Background: Immunoblotting shows a protein as a band on a membrane.

The test system of data set [5] is RAW264.7. Nature of the data set: Inhibition of LPS-induced iNOS mRNA expression in mouse RAW264.7 cells after 4 hrs by RT-PCR. The format is functional, cell-based. An outline of the steps: as §2
Data set [6] has as its system RAW264.7. The data set can be described thus: Inhibition of LPS-induced iNOS protein expression in mouse RAW264.7 cells at 15 uM after 16 hrs by Western blot. The format is functional, cell-based. A digest of the protocol: as §2
In data set [7] the test system is RAW264.7. The data set can be described thus: Inhibition of LPS-induced iNOS mRNA expression in mouse RAW264.7 cells at 15 uM after 4 hrs by RT-PCR. The format is functional, cell-based. A digest of the protocol:
as §2

In data set [1], `CC(C)CCc1cn(-c2ccc(C(=O)N3CCCCC3)c(O)c2)nn1` gave an inhibition at 20 µM of 1.9%. Moreover, the IC50 in data set [2] is above 20 µM.

In data set [2], `CNC(=N)NCCC[C@H](N)C(=O)O` [TILARGININE] came in with an IC50 of 19.9 µM.

In data set [1], `CCCNC(=O)c1ccc(-n2cc(-c3cc(F)cc(F)c3)nn2)cc1O` showed an inhibition at 20 µM of 0%. This molecule also displayed an IC50 in data set [2] above 20 µM.

In data set [1], `CCCNC(=O)c1ccc(-n2cc(-c3cc(C(F)(F)F)cc(C(F)(F)F)c3)nn2)cc1O` registered an inhibition at 20 µM of 0%. Besides, the IC50 in data set [2] was above 20 µM.

In data set [1], `O=C(c1ccc(-n2cc(-c3ccccc3)nn2)cc1O)N1CCCCC1` returned an inhibition at 20 µM of 0%. This molecule also gave an IC50 in data set [2] above 20 µM.

`O=C(c1ccc(-n2cc(-c3cc(C(F)(F)F)cc(C(F)(F)F)c3)nn2)cc1O)N1CCCCC1`: the inhibition at 20 µM in data set [1] stood at 0%. The same molecule gave an IC50 in data set [2] above 20 µM.

In data set [1], `CCCNC(=O)c1cc(-n2cc(-c3ccccc3)nn2)ccc1O` returned an inhibition at 20 µM of 28.6%. In data set [2], this molecule returned an IC50 above 20 µM.

`O=C(c1cc(-n2cc(-c3cc(C(F)(F)F)cc(C(F)(F)F)c3)nn2)ccc1O)N1CCCCC1` registered an inhibition at 20 µM in data set [1] of 94.1%. The Activity result in data set [2] was “Dose-dependent effect”; in data set [3], “Non-toxic”. Inhibition in data set [2] was half-maximal at 12.8 µM (IC50). For the same molecule, the inhibition entry in data set [4] and in data set [5] was “Dose-dependent effect” throughout. For the same molecule, the inhibition result in data set [6] and in data set [7] was “Active” throughout.

Consider `CC(C)CCc1cn(-c2ccc(O)c(C(=O)N3CCCCC3)c2)nn1`, for which, in data set [1], the inhibition at 20 µM came to 0.9%. Moreover, the IC50 in data set [2] is above 20 µM.

As to `CCCCCCc1cn(-c2ccc(C(=O)NCCC)c(O)c2)nn1`, at 20 µM the inhibition in data set [1] was 11%. This molecule yielded an IC50 in data set [2] above 20 µM.

The molecule `CCCCCCc1cn(-c2ccc(O)c(C(=O)N3CCCCC3)c2)nn1` yielded an inhibition at 20 µM in data set [1] of 4.2%. In data set [2], this molecule yielded an IC50 above 20 µM.

As to `CCCNC(=O)c1cc(-n2cc(-c3cccc(Cl)c3)nn2)ccc1O`, in data set [1], testing at 20 µM gave an inhibition of 33.8%. In addition, the IC50 in data set [2] is above 20 µM.

Turning to `CCCNC(=O)c1cc(-n2cc(-c3cc(F)cc(F)c3)nn2)ccc1O`, 20 µM produced 0% inhibition in data set [1]. This molecule also registered an IC50 in data set [2] above 20 µM.

`O=C(c1ccc(-n2cc(-c3cc(F)cc(F)c3)nn2)cc1O)N1CCCCC1` showed an inhibition at 20 µM in data set [1] of 0%. The molecule also gave an IC50 in data set [2] above 20 µM.

As for `CCCCCCc1cn(-c2ccc(O)c(C(=O)NCCC)c2)nn1`, the inhibition at 20 µM in data set [1] is 57.9%. The molecule further showed an IC50 in data set [2] of 19.7 µM.

The molecule `CCCNC(=O)c1ccc(-n2cc(CCC(C)C)nn2)cc1O` had an inhibition at 20 µM in data set [1] of 7.3%. The same molecule yielded an IC50 in data set [2] above 20 µM.

Molecule `CCCCCCc1cn(-c2ccc(C(=O)N3CCCCC3)c(O)c2)nn1` displayed an inhibition at 20 µM in data set [1] of 8.3%. This molecule also gave an IC50 in data set [2] above 20 µM.

In data set [1], `CCCCCc1ccc(-c2cn(-c3ccc(C(=O)NCCC)c(O)c3)nn2)cc1` displayed an inhibition at 20 µM of 0%. In data set [2], this molecule yielded an IC50 above 20 µM.

For the molecule `CCCNC(=O)c1ccc(-n2cc(-c3cccc(Cl)c3)nn2)cc1O`, in data set [1], the inhibition at 20 µM was found to be 0%. This molecule also returned an IC50 in data set [2] above 20 µM.

Molecule `CCCCCc1ccc(-c2cn(-c3ccc(O)c(C(=O)NCCC)c3)nn2)cc1` displayed an inhibition at 20 µM in data set [1] of 0%. In data set [2], the IC50 is above 20 µM.

Molecule `O=C(c1cc(-n2cc(-c3cccc(Cl)c3)nn2)ccc1O)N1CCCCC1` displayed an inhibition at 20 µM in data set [1] of 35.4%. In data set [2], this molecule returned an IC50 above 20 µM.

Take `O=C(c1ccc(-n2cc(-c3cccc(Cl)c3)nn2)cc1O)N1CCCCC1`: in data set [1], the inhibition at 20 µM amounted to 0%. For the same molecule, the IC50 in data set [2] is above 20 µM.

`CCCNC(=O)c1cc(-n2cc(-c3cc(C(F)(F)F)cc(C(F)(F)F)c3)nn2)ccc1O` showed an inhibition at 20 µM in data set [1] of 1.8%. In data set [2], the IC50 was above 20 µM.

In turn, `CCCNC(=O)c1ccc(-n2cc(-c3ccccc3)nn2)cc1O` had an inhibition at 20 µM in data set [1] of 1.1%. For the same molecule, in data set [2], the IC50 is above 20 µM.

Molecule `CCCCCc1ccc(-c2cn(-c3ccc(C(=O)N4CCCCC4)c(O)c3)nn2)cc1` came in with an inhibition at 20 µM in data set [1] of 0%. The half-maximal inhibitory concentration (IC50) in data set [2] was above 20 µM.

In turn, `O=C(c1cc(-n2cc(-c3cc(F)cc(F)c3)nn2)ccc1O)N1CCCCC1` registered an inhibition at 20 µM in data set [1] of 9.1%. The IC50 in data set [2] was above 20 µM.

In data set [1], `CCCNC(=O)c1cc(-n2cc(CCC(C)C)nn2)ccc1O` came in with an inhibition at 20 µM of 22.6%. For the same molecule, in data set [2], the IC50 is above 20 µM.

The molecule `CCCCCc1ccc(-c2cn(-c3ccc(O)c(C(=O)N4CCCCC4)c3)nn2)cc1` had an inhibition at 20 µM in data set [1] of 18.4%. Also, the IC50 in data set [2] was above 20 µM.

`O=C(c1cc(-n2cc(-c3ccccc3)nn2)ccc1O)N1CCCCC1`: the inhibition at 20 µM in data set [1] amounted to 11.8%. This molecule returned an IC50 in data set [2] above 20 µM.

Broadly, the inhibition is the change of the read-out against control, counted positive when it falls. What is called IC50 is the midpoint of a concentration-inhibition curve. Lower therefore signals inhibition by little substance.
